Rows were chosen to be rich in hits. Some 1.8% of all compounds tested hit in one or more screens of this group.
Rev-erbA mod: modulators of Rev-erb alpha DNA binding, primary screen, biochemical, FITC-DNA, fluorescence polarization, uHTS; 370,000 compounds, 0.79% hits; Rev-erbα–FITC-DNA binding, 90 min; activity, % at 10 µM; Nuclear receptor subfamily 1 group D member 1 (Homo sapiens), P20393;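 active = activity above about 14%, limit read from the data; passing the limit was not always enough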;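 note: 0% = DMSO wells with 35 nM protein and 100% = DMSO wells with 750 nM protein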
Target sequence (P20393 whole entry, looked up): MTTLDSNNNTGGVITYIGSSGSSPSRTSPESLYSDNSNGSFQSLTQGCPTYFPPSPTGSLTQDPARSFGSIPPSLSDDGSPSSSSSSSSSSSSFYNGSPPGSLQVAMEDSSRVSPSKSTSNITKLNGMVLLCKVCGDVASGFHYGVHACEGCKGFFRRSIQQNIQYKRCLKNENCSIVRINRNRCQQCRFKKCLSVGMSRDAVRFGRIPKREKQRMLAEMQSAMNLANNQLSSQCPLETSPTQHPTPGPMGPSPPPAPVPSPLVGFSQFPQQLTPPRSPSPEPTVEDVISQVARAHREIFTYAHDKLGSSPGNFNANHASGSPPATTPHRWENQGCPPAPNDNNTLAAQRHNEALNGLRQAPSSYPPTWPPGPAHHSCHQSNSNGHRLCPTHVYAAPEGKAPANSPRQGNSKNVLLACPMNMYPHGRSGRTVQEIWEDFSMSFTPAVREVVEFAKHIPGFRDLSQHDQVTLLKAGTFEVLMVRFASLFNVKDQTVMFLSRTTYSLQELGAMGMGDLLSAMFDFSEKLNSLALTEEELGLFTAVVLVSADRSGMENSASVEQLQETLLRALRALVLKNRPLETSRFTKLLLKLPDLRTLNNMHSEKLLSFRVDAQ
NR2E3 ag-1: inhibitors of NR2E3-RetCOR corepressor binding, primary screen, NR2E3 agonist project, biochemical, TR-FRET, GST-NR2E3, biotin-RetCOR | 320,000 compounds, 0.12% hits | inhibition of corepressor binding, % at 4.78 µM | 1536-well;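 active = percent inhibition above the cutoff of mean plus 3 SD of all tested compounds, set per screening campaign, cut at about 20% in these data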;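 note: 0% = DMSO wells and 100% = biotin wells as full block of FRET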
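system = GST-tagged NR2E3 plus biotinylated RetCOR corepressor | input = 1.35 nM GST-NR2E3 | also added = 7 nM biotin-RetCOR | schedule = 5 h incubation at 4 °C | measured by = TR-FRET with europium anti-GST and streptavidin-D2, 340 nm excitation | read-out = percent loss of FRET ratio relative to control wells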
PG9 binder: binders of HIV-1 gp120 antibody PG9, primary screen, biochemical, TR-FRET. TR-FRET gp120-PG9 antibody binding. inhibition, % at 6.7 µM. 360,000 compounds, 0.43% hits. AID 624416, 2012; in the data active = inhibition above about 8.5%
GalR3 antagonist: GalR3 antagonists in HEK293 cells, primary screen, cell-based, fluorescence readout | 360,000 compounds, 0.44% hits | HEK293 GalR3-CNG cAMP membrane potential fluorescence; galR3 body fused to GalR1 C-terminus | AID 651719, 2012 | inhibition, % at 3 µM;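 active = inhibition above the screen-wide average plus 3 SD, cut at about 13% in these data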;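 note: forskolin and galanin both at EC90 stimulate the cells; cAMP rise reported by CNG channel membrane potential dye signal; 0% = forskolin plus galanin with DMSO and 100% = forskolin alone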
NR2E3 ag-2: NR2E3 agonists in two-hybrid cells, primary screen, cell-based, luminescence, CHO-S, Gal4-NCOR/VP16-NR2E3; luciferase; inhibition of corepressor binding, % at 3.98 µM; 360,000 compounds, 0.35% hits;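 active = inhibition above the mean of all tested compounds plus 3 SD, cut at about 70% in these data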;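 note: 0% = DMSO with NR2E3 transfected cells and 100% = cells lacking NR2E3 construct; higher means lower luciferase signal from less NR2E3 corepressor binding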
NR1D1 mod conf: modulators of Rev-erb alpha DNA binding, confirmation, biochemical, FITC-DNA, fluorescence polarization, single point | activation, % at 25 µM | shares compounds with Rev-erbA mod | 90 min | 3,000 compounds, 61% hits;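 active = activation at or above a set limit, or at least 3 SD above the negative control mean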;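 note: 0% = 35 nM protein with DMSO and 100% = 750 nM protein high control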
RORg counter: modulation of RORgamma DNA binding, dose response, counter-screen for Rev-erb alpha modulator project, biochemical, fluorescence polarization, FITC-DNA | shares compounds with Rev-erbA mod | 910 compounds, 8% hits | IC50, µM | purified RORgamma protein-FITC-DNA binding;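 active = Compounds whose fitted half-maximal concentration for disrupting protein-DNA binding is below 10 micromolar; the record names Rev-erb in its text, so the target is in doubt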
* marks the source's active call; other numbers are inactive results; i = inactive; x = no result shown.

SMILES	Rev-erbA mod	NR2E3 ag-1	PG9 binder	GalR3 antagonist	NR2E3 ag-2	NR1D1 mod conf	others
O=C1Cc2cc(S(=O)(=O)N3CCN(c4ccc(C(=O)O)cc4)CC3)ccc2N1	-5	x	1	-6	-20	x
Cc1ccccc1NC(=O)Nc1ccc2c(c1)C(=O)N(C)[C@H]1CC[C@H](CC(=O)NCC3CC3)O[C@@H]1CO2	30*	x	x	x	x	14*
O=C(Nc1cccc(F)c1)c1ccc2c(c1)OCO2	1	3	-1	-1	-90	x
CN1CCS/C1=C/C=C1\SC(=S)N(CC(=O)O)C1=O	302*	-8	-25	2	1	246*	RORg counter=>40
CC(=O)Nc1ccc(Nc2c3c4c(cccc4n(C)c2=O)C(=O)c2ccccc2-3)cc1	33*	3	-7	-3	12	31*	RORg counter=>40
COc1ccc(CCn2c(O)c(C=Nc3cccc(F)c3)c(=O)[nH]c2=O)cc1OC	38*	-2	3	-3	-18	1
COCCCn1cc(CN2CC=CS2(=O)=O)nn1	2	x	x	x	x	x
CCOc1cc(C=O)c(Br)cc1OC1CCCC1	22*	15	3	-8	12	12
CCOc1ccc(C(CC(=O)O)NC(=O)c2sc3ccccc3c2Cl)cc1 (stereo unspecified)	5	9	8	-4	0	x
COC(=O)c1sccc1NC(=O)C12CC3CC(CC(C3)C1)C2	25*	6	0	-4	-29	22*
O=c1oc2ccccc2c(Nc2ccccc2O)c1[N+](=O)[O-]	3	-2	-1	-5	-17	x
Cc1nn(Cc2ccccc2Cl)c2sc(C(=O)NC(C)(C)C)cc12	2	4	1	-4	14	x
COc1ccc(C(=O)Nc2nnc(-c3ccc(F)cc3)s2)c(OC)c1	25*	x	0	-8	-20	-12
COc1ccc(-c2ccc(=O)n(CC(=O)Nc3ccc4c(c3)OCCO4)n2)cc1	18*	-2	1	-5	1	11
CSc1cc(-c2ccc(Cl)cc2)[nH]c(=O)c1C#N	82*	2	2	-4	-5	12
COC(=O)COc1ccc2cc(-c3ccccc3)c(=O)oc2c1	14	-1	2	-6	-12	x
COC(=O)c1cc2c(c3c4cc(F)ccc4n(S(=O)(=O)c4cccc(C)c4)c13)C(=O)N(Cc1ccc(N(C)C)cc1)C2	27*	x	-1	-4	x	1
Cc1c(C(=O)OCC(=O)Nc2ccc(S(N)(=O)=O)cc2)oc2c1ccc1ccccc12	16*	4	5	-1	-8	18
CCN(CC)c1ccc2cc(-c3nnc(-c4ccncc4)o3)c(=O)oc2c1	59*	x	-5	0	-19	30*
COc1ccc(NC(=O)C2CCCN(S(=O)(=O)c3ccc4[nH]c(=O)ccc4c3)C2)cc1OC (stereo unspecified)	23*	0	7	-5	13	0
Cc1cc(=O)oc2cc(OCC(=O)Nc3ccc(S(=O)(=O)N(C)C)cc3)ccc12	23*	-2	-1	-7	11	30*	RORg counter=>40
CCOc1cc(C2C(C(=O)c3ccco3)=C(O)C(=O)N2CCc2ccccc2)ccc1O (stereo unspecified)	-2	6	-3	3	-19	x
CC1(C)O[C@@H]2CC3C4C[C@H](F)C5=CC(=O)C=C[C@]5(C)[C@@]4(F)[C@@H](O)C[C@]3(C)[C@]2(C(=O)CO)O1 (stereo partly specified)	-1	x	x	x	x	x
Cn1c(SCC(=O)NCC2CCCO2)ncc(C(=O)Nc2ccc(Cl)cc2)c1=O (stereo unspecified)	24*	1	-3	-5	-35	2
COC(=O)C[C@@H]1CC[C@@H]2[C@H](COc3ccc(NC(=O)c4ccc5c(c4)OCO5)cc3C(=O)N2C)O1	4	x	x	x	x	x
SMILES	Rev-erbA mod	NR2E3 ag-1	PG9 binder	GalR3 antagonist	NR2E3 ag-2	NR1D1 mod conf	others
Cc1cc(C(F)(F)F)c(C#N)c(N2CCOCC2)n1	-3	-2	0	3	-22	x
Cc1ccc(Nc2nc3ccccc3nc2-n2nc(C)cc2C)cc1	4	1	0	5	-16	x
CCC1(C)Cc2ccccc2-c2nc[nH]c(=O)c21 (stereo unspecified)	-5	-1	-1	-8	-4	x
O=C(NCCc1ccccc1F)C1CCC(=O)N(Cc2ccccc2F)C1 (stereo unspecified)	-2	-3	0	-7	-57	x
CCN(CC)c1ccc2cc(C=O)c(=O)oc2c1	90*	-3	-7	-2	-12	74*	RORg counter=>40
OCC[n+]1ccc(/C=C/c2c[nH]c3ccccc23)cc1	161*	-5	-16	-5	-26	144*	RORg counter=i
CN1CCS/C1=C/C=C1/SC(=S)N(Cc2ccccc2)C1=O	188*	-3	-3	-4	-65	169*	RORg counter=>40
CC(=O)N1CCc2cc(N=NC3=C(O)CC(C)(C)CC3=O)ccc21	20*	-1	-3	-1	-8	20*
CCOc1ccc(-n2c(SCC(=O)Nc3ccc(Br)cc3)nc3n[nH]c(C)c3c2=N)cc1	14	7	5	-2	-1	x
O=C(Nc1cccc(-c2nc3ccccc3s2)c1)c1ccc2c(c1)OCO2	45*	4	-1	3	-110	12
CC1(NC(=O)c2ccc(C#Cc3cccc(F)c3)cn2)COC1	-4	x	x	x	x	x
S=c1nc(C2CCCCC2)[nH]c2ccccc12	16*	18	8	-6	20	13
CCOC(=O)c1cnc2cc(-c3ccc(C)cc3)nn2c1C	3	x	-1	-7	-44	x
COc1ccc(NS(=O)(=O)CC(C)C)c(OC)c1	0	5	-1	2	11	x
CCOC(=O)c1sc(=NC(=O)c2ccc(S(=O)(=O)N(C)c3ccccc3)cc2)n(C)c1C	37*	3	-1	-5	16	29*
NS(=O)(=O)c1ccc(NS(=O)(=O)c2ccc(NC(=O)c3ccc(-c4ccccc4)cc3)cc2)cc1	-6	2	1	-2	-5	x
COC(=O)[C@]12C[C@H](CC(=O)NCCCN3CCCC3=O)C(=O)N(CCC3=CCCCC3)C1=C[C@H](C1CCCC1)O[C@@H]2C	7	x	x	x	x	x
Cn1c(SCC(=O)Nc2nc3ccccc3s2)nnc1-c1ccccc1	-6	5	8	-5	17	x
O=c1c2ccccc2ncn1-c1ccc(Cl)c(Cl)c1	30*	3	-1	-3	-74	37*	RORg counter=>40
CC[C@@H]1/C=C(/C)C[C@H](C)C[C@H](OC)[C@H]2O[C@@](O)(C(=O)C(=O)N3CCCC[C@H]3C(=O)O[C@H](/C(C)=C/[C@@H]3CC[C@H](Cl)[C@H](OC)C3)[C@H](C)[C@@H](O)CC1=O)[C@H](C)C[C@@H]2OC	11	x	x	x	x	x
